# GRK2 inh: blocks RNA aptamer binding to human GRK2; actives 0.59% (n = 330,000); P25098; inhibition of aptamer binding, % at 10 µM; bead flow cytometry, FAM-aptamer displacement from GRK2;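 active means inhibition of aptamer binding above 40%, roughly 3 SD of noise, on plates passing a quality check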;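 further: median bead fluorescence of bound FAM aptamer so fluorescent compounds give negative values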
# DNMT1 inh: blocks human DNA methyltransferase DNMT1 | P26358 | DNMT1 molecular beacon, Hinp1I cleavage, fluorescence | inhibition (reported as % activation of signal), % at 10 µM | actives 0.83% (n = 360,000) | AID 588458; in the data active means inhibition above about 50%
# Scp1 inh: inhibitors of human Scp-1 phosphatase; AID 493091; Recombinant Scp1, phosphopeptide, malachite green phosphate absorbance; inhibition, % at 20 µM; Q9GZU7; actives 0.88% (n = 340,000);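 active means inhibition above about 50% at 20 µM, limit read from the data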;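 further: plate controls were DMSO wells with enzyme for no effect and wells lacking enzyme for full effect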
# Target sequence (Q9GZU7 76-261 limits assumed): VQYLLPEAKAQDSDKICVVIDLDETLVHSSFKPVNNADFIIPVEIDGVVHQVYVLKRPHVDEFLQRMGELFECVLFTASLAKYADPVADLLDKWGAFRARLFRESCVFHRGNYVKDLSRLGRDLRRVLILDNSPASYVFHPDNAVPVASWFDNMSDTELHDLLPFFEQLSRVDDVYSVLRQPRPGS
#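 Material: truncated SCP-1 phosphatase (76-261aa) / Buffer or medium: 50 mM Tris acetate pH 5.5, 0.005% Tween-20, 10 mM MgCl2 / Compound dosing: one concentration, 20 µM, with 1.0% DMSO / Incubation: 45 min room-temperature reaction, 5 min colour, 30 min stabiliser / Detection: colorimetric free-phosphate detection, absorbance 630 nm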
# STEP inh: inhibitors of human striatal-enriched phosphatase STEP; P54829; recombinant STEP, OMFP fluorogenic substrate, fluorescence; inhibition, % at 20 µM; actives 0.25% (n = 360,000); AID 588621;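 active means inhibition at 20 µM, scaled per plate between control wells, above about 37%, limit read from the data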;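 further: 0% = DMSO with enzyme and substrate and 100% = substrate only without enzyme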
#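 System: STEP (striatal-enriched tyrosine phosphatase) enzyme, cell-free; medium: Bis-Tris pH 6.0 buffer with DTT, detergent; dosing: 20 µM, 1% DMSO; times: reaction 20 min, ambient temperature; detection: fluorescence, 480/540 nm; read-out basis: normalized % inhibition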
# LMPTP block: LMPTP (human) inhibition; P24666; recombinant LMPTP-A, OMFP fluorogenic substrate, fluorescence intensity; inhibition, % at 20 µM; actives 0.22% (n = 360,000);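 active means compounds that cut the enzyme signal by at least half of the control window in the single-dose screen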;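 further: plate controls were DMSO wells with enzyme plus substrate for no effect and substrate without enzyme for full effect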
# Target sequence (P24666 whole entry, looked up): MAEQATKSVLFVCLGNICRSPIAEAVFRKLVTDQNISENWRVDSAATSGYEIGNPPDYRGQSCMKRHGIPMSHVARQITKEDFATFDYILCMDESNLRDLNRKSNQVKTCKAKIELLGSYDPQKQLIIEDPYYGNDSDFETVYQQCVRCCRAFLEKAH
#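 Buffer or medium: Bis-Tris pH 6.0, DTT, detergent; Assay system: LMPTP-A enzyme; Quantity: 0.625 nM enzyme; Detection: endpoint fluorescence intensity; Times: 50 min dark incubation at room temperature; Controls: substrate-only low control, DMSO enzyme-plus-substrate high control; Doses: single 20 µM dose; Read-out: percent inhibition versus substrate-only and uninhibited controls; Reagent: 400 µM OMFP.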
# SUMO1-SIM PPI: alters human SUMO1 binding to SIM partners; actives 0.33% (n = 360,000); SUMO1 binding to a labelled peptide, TR-FRET, 1 h; inhibition, % at 20 µM; P63165; in the data active means inhibition above about 37%
# Target sequence (P63165 whole entry, looked up): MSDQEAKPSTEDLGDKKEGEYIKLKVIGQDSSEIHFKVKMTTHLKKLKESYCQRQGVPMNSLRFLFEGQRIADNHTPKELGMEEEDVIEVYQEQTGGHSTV
# Scp-1 conf: Scp-1 (human) inhibition, single-dose confirmed; shares compounds with Scp1 inh; recombinant SCP-1 catalytic domain, phosphate release, malachite green absorbance; inhibition, % at 20 µM; actives 61% (n = 2,500);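 further: plate controls were DMSO with enzyme for no effect and buffer wells lacking enzyme for full effect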
# MG interference: colorimetric interference in Scp-1 counter-screen. shares compounds with Scp1 inh. Colorimetric interference counterscreen, malachite green absorbance 630 nm. apparent inhibition (interference), % at 20 µM. 2,500 tested, under 10 active;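 further: compounds added after enzyme reaction finished so only phosphate colour detection is probed; plate controls were DMSO wells with completed Scp-1 reaction for no effect and substrate wells lacking enzyme for full effect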
# Scp-1 Tm shift: validation of human Scp-1 inhibitors by thermal shift binding. shares compounds with Scp1 inh. Recombinant SCP1, Sypro Orange thermal shift Tm. thermal shift relative to vanadate control, % at 40 µM. actives 25% (n = 1,500);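 active means substances whose mean melting-temperature shift, as a percentage of the reference inhibitor's shift, reaches about 5.3%, limit read from the data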;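 further: 0% = Tm of DMSO wells and 100% = Tm with sodium orthovanadate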
# Beacon interf DR: counter-screen for DNMT1 inhibitors: spectral interference, dose response | AID 602382 | shares compounds with DNMT1 inh | molecular beacon fluorescence | 200 tested, under 10 active | IC50, µM; call rule not given here
# DNMT1 confirm: DNMT1 inhibition confirmation, single concentration; DNMT1 molecular beacon HinP1I cleavage, fluorescence; actives 8% (n = 2,300); AID 602385; shares compounds with DNMT1 inh; inhibition, % at 10 µM;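 active means average inhibition of at least 30% in the single-concentration confirmation test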
# Beacon interf: beacon fluorescence artifact counter-screen | activation (fluorescence interference), % at 10 µM | actives 1% (n = 2,300) | shares compounds with DNMT1 inh | DNMT1 molecular beacon spectral interference counterscreen, fluorescence 485/520 | AID 602387;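 active means activation of at least 30% at 10 µM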;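 further: DNMT1 catalytic domain with a HinP1I cleavage step and a FAM/dabcyl DNA beacon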
# * hit, by the source's call; x = no result shown. Compounds with a hit are over-represented: about 2.1% of the library has one in this group of screens.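 How the source made its calls, unless noted: active means inhibition of at least 30% at 20 µM; inactive means the rest.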
SMILES,GRK2 inh,DNMT1 inh,Scp1 inh,STEP inh,LMPTP block,SUMO1-SIM PPI,Scp-1 conf,MG interference,Scp-1 Tm shift,DNMT1 confirm,Beacon interf,others
Cc1cccc(NC(=O)Cn2c(O)c(N=NC(=O)c3ccccc3O)c3ccccc32)c1,0.0,88.0*,88.2*,36.1,35.4,-8.4,85.6*,-8.2,4.0,15.1,-3.1,
COc1ccccc1NC(=O)COC(=O)c1cc2c(s1)CCC2,x,94.3*,66.3*,39.6,27.1,10.7,73.3*,-3.8,-0.4,2.5,13.6,
COc1ccc(N=C2S/C(=C\c3ccc(N4CCOCC4)o3)C(=O)N2CCc2c[nH]c3ccccc23)cc1,33.0,-11.4,x,-27.1,4.3,-32.6,x,x,x,x,x,
Cc1cc(C)c(C)c(OCCn2ccnc2)c1,1.0,5.9,-3.9,-3.0,0.2,-0.4,x,x,x,x,x,
COc1cc(/C=C2\C(=N)N3N=C(S(C)(=O)=O)SC3=NC2=O)ccc1OC(=O)c1ccco1,2.0,20.4,52.0*,0.7,1.1,4.1,68.5*,-14.2,10.9*,x,x,
O=C(C[C@H]1CC[C@H]2[C@@H](COC[C@H](O)CN2Cc2ccccc2)O1)NCCCN1CCOCC1,x,x,x,x,-3.5,-1.8,x,x,x,x,x,
C=CCn1c(SCC(=O)NCCCC)nc2scc(-c3ccco3)c2c1=O,0.0,99.6*,73.1*,2.7,15.6,10.3,68.8*,-16.2,-3.2,1.9,0.9,
N#Cc1ccc(CN2CCN(C(=O)C3CC(=O)N(c4ccc5c(c4)OCCO5)C3)CC2)cc1 (stereo not given),x,3.3,x,1.5,-1.8,1.1,x,x,x,x,x,
COc1ccc2c(c1)c(=O)oc1cc(OCC(=O)N3CCc4ccccc4C3)ccc12,17.0,104.9*,81.3*,27.2,62.1*,24.0,68.5*,-18.9,-6.2,17.1,-1.9,
O=C(COc1ccc([N+](=O)[O-])cc1)Nc1ccc(C(=O)Nc2ccccc2C(=O)O)cc1,3.0,-1.2,64.6*,4.1,-0.2,15.0,77.0*,-3.2,7.5*,x,x,
O=[N+]([O-])c1ccc(/C=N/Nc2nc3ccccc3o2)cc1,0.0,56.5*,50.1*,33.9,41.8,5.9,55.7*,-11.7,4.7,5.5,-0.2,
Cc1cccc(NC(=O)CNC(=O)c2cccc(-n3cccc3)c2)c1C,50.0*,87.3*,73.2*,9.3,17.1,34.2,75.2*,-7.1,-2.6,21.1,1.2,
Cc1nnc(SCC2=C(C(=O)O)N3C(=O)C(NC(=O)Cn4nc(C(F)F)cc4C)C3SC2)s1 (stereo not given),11.0,27.4,70.3*,6.4,-1.2,11.1,51.6*,-21.7,2.7,x,x,
CCCNC(=O)c1cc(C2CCCCN2C(=O)c2ccc(OC)cc2)on1 (stereo not given),x,1.8,x,-3.7,-1.8,1.3,x,x,x,x,x,
Cc1ccsc1/C=C/C1=Cc2c(sc(NC(=O)CSc3n[nH]c(N)n3)c2C#N)C(C)(C)C1,9.0,89.7*,58.2*,11.8,10.0,31.8,25.3,-14.2,x,4.3,1.1,
COc1ccc(NC(=O)C2CCC(CNc3c(N4CCOCC4)c(=O)c3=O)CC2)cc1Cl (stereo not given),2.0,2.3,-4.0,0.2,-1.0,2.0,x,x,x,x,x,
Cc1cccc(C)c1NC(=O)C1(C)CN(S(C)(=O)=O)CC(=O)N1CC(F)(F)F (stereo not given),x,x,x,x,-0.4,0.3,x,x,x,x,x,
COc1cccc(CNC(=O)CN(C)S(=O)(=O)c2ccc3c(c2)n(C)c(=O)c(=O)n3C)c1,0.0,1.7,-6.9,1.5,-0.9,5.4,-1.3,0.3,x,x,x,
O=C(COC(=O)C1CC2C=CC1C2)NCc1ccco1 (stereo not given),21.0,89.3*,71.4*,4.2,3.9,2.4,70.3*,-4.9,-3.1,14.4,7.7,
C/C=C/C=C/C(=O)[C@@H]1[C@@H]([C@]2(C)OC(=O)C(C)=C2O)[C@H]2/C(=C(O)/C=C/C=C/C)C(=O)[C@]1(C)C(=O)C2(C)O (stereo not given in full),12.0,84.9*,71.8*,5.0,2.0,25.2,51.3*,-19.2,11.1*,61.3*,0.5,Beacon interf DR=>99
O=C(CC[C@H]1O[C@@H](n2cnc3c(NC(=O)c4ccccc4)ncnc32)[C@H](O)[C@@H]1O)N[C@@H](CO)c1ccccc1,x,-6.6,x,-1.6,-0.9,5.7,x,x,x,x,x,
COc1ccc(-c2cc(C(=O)Nc3cccc(Cl)c3)no2)cc1,0.0,12.7,-9.7,10.9,40.7,0.2,x,x,x,x,x,
COc1cc2c(cc1OC)C(c1ccc3c(c1)Cc1ccccc1-3)OC(=O)C2 (stereo not given),x,-16.3,x,2.3,2.1,7.6,x,x,x,x,x,
Cc1sc(NC(=O)CSc2nnc(-c3ccccc3)o2)c(C#N)c1C,0.0,2.1,-6.9,1.9,0.3,2.9,x,x,x,x,x,
Cc1ccc(NC(=O)CN2C(=O)N/C(=C\c3cccn3-c3cccc(C(=O)O)c3)C2=O)cc1,x,91.2*,66.8*,12.4,14.7,5.2,54.7*,-19.9,6.2*,59.7*,0.3,Beacon interf DR=>99
SMILES,GRK2 inh,DNMT1 inh,Scp1 inh,STEP inh,LMPTP block,SUMO1-SIM PPI,Scp-1 conf,MG interference,Scp-1 Tm shift,DNMT1 confirm,Beacon interf,others
COC(=O)c1ccc(N2NC(=O)/C(=C/c3ccc(-c4ccc(Cl)c(C(=O)O)c4)o3)C2=O)cc1,x,79.1*,76.4*,29.6,33.2,23.4,75.2*,-8.4,13.8*,8.5,8.2,
O=C(OCc1cc(=O)n2c(n1)sc1ccccc12)c1ccc(O)cc1,7.0,56.2*,63.9*,3.4,1.7,9.2,53.5*,-20.8,-8.8,1.2,2.3,
CN(CC(=O)Nc1cccc(F)c1)CC(=O)NC(c1ccccc1)c1ccccc1,5.0,5.5,2.3,-1.4,1.2,0.2,x,x,x,x,x,
CCCCCc1nnc(NC(=O)Cc2cccs2)s1,8.0,59.4*,68.5*,9.0,6.0,3.6,85.3*,1.4,6.3*,9.8,2.2,
Cc1ccc(CNC(=O)CCS(=O)(=O)c2ccc(Br)cc2)cc1,x,89.3*,83.9*,7.7,1.4,6.9,76.4*,-5.2,-0.7,23.9,6.9,
O=C1NN(c2ccccc2)C(=O)/C1=C/c1ccc(-c2ccc(C(=O)O)cc2)o1,8.0,78.2*,76.6*,9.9,5.0,4.9,57.7*,-17.5,14.9*,29.6,-1.1,Beacon interf DR=>99
